Results: ChEMBL document CHEMBL1926642, “Relevance of the C-5 position to schweinfurthin induced cytotoxicity” (2011)

Assays:
Assay type in all cases: functional
[1] = system: CCRF-CEM; assay: Growth inhibition of human CCRF-CEM cells after 48 hrs by sulforhodamine B assay
[2] = system: MOLT-4; assay: Growth inhibition of human MOLT4 cells after 48 hrs by sulforhodamine B assay; settings: MOLT-4, 48 h
[3] = system: EKVX; assay: Growth inhibition of human EKVX cells after 48 hrs by sulforhodamine B assay
[4] = system: HOP-62; assay: Growth inhibition of human HOP62 cells after 48 hrs by sulforhodamine B assay; settings: HOP-62, 48 h
[5] = system: HOP-92; assay: Growth inhibition of human HOP92 cells after 48 hrs by sulforhodamine B assay; settings: HOP-92, 48 h
[6] = system: A549; assay: Ratio of GI50 for human A549 cells to GI50 for human SF295 cells after 48 hrs by sulforhodamine B assay
[7] = system: NCI-H522; assay: Growth inhibition of human NCI-H522 cells after 48 hrs by sulforhodamine B assay; settings: NCI-H522, 48 h
[8] = system: COLO 205; assay: Growth inhibition of human COLO205 cells after 48 hrs by sulforhodamine B assay; settings: COLO 205, 48 h
[9] = system: HCC 2998; assay: Growth inhibition of human HCC2998 cells after 48 hrs by sulforhodamine B assay; settings: HCC 2998, 48 h
[10] = system: HCT-116; assay: Growth inhibition of human HCT116 cells after 48 hrs by sulforhodamine B assay; settings: HCT-116, 48 h
[11] = system: HT-29; assay: Growth inhibition of human HT-29 cells after 48 hrs by sulforhodamine B assay; settings: HT-29, 48 h
[12] = system: SF-268; assay: Growth inhibition of human SF268 cells after 48 hrs by sulforhodamine B assay; settings: SF-268, 48 h
[13] = system: SF-295; assay: Growth inhibition of human SF295 cells after 48 hrs by sulforhodamine B assay; settings: SF-295, 48 h
[14] = system: SNB-19; assay: Growth inhibition of human SNB19 cells after 48 hrs by sulforhodamine B assay; settings: SNB-19, 48 h
[15] = system: U-251; assay: Growth inhibition of human U251 cells after 48 hrs by sulforhodamine B assay; settings: U-251, 48 h
[16] = system: LOX IMVI; assay: Growth inhibition of human LOXIMVI cells after 48 hrs by sulforhodamine B assay
[17] = system: Malme-3M; assay: Growth inhibition of human MALME-3M cells after 48 hrs by sulforhodamine B assay
[18] = system: M14; assay: Growth inhibition of human M14 cells after 48 hrs by sulforhodamine B assay; settings: M14, 48 h
[19] = system: UACC-62; assay: Growth inhibition of human UACC62 cells after 48 hrs by sulforhodamine B assay; settings: UACC-62, 48 h
[20] = system: IGROV-1; assay: Growth inhibition of human IGROV1 cells after 48 hrs by sulforhodamine B assay; settings: IGROV-1, 48 h
[21] = system: OVCAR-8; assay: Growth inhibition of human OVCAR8 cells after 48 hrs by sulforhodamine B assay; settings: OVCAR-8, 48 h
[22] = system: NCI/ADR-RES; assay: Growth inhibition of human NCI/ADR-RES cells after 48 hrs by sulforhodamine B assay
[23] = system: ACHN; assay: Growth inhibition of human ACHN cells after 48 hrs by sulforhodamine B assay
[24] = system: RXF 393; assay: Growth inhibition of human RXF393 cells after 48 hrs by sulforhodamine B assay; settings: RXF 393, 48 h
[25] = system: UO-31; assay: Growth inhibition of human UO31 cells after 48 hrs by sulforhodamine B assay; settings: UO-31, 48 h
[26] = system: DU-145; assay: Growth inhibition of human DU145 cells after 48 hrs by sulforhodamine B assay; settings: DU-145, 48 h
[27] = system: MCF7; assay: Growth inhibition of human MCF7 cells after 48 hrs by sulforhodamine B assay; settings: MCF7, 48 h
[28] = system: MDA-MB-468; assay: Growth inhibition of human MDA-MB-468 cells after 48 hrs by sulforhodamine B assay; settings: MDA-MB-468, 48 h
[29] = system: SR; assay: Growth inhibition of human SR cells after 48 hrs by sulforhodamine B assay
[30] = system: DU-145; assay: Cytotoxicity against human DU145 cells assessed as cell growth at 10 uM after 48 hrs by sulforhodamine B assay relative to control; settings: DU-145, 48 h, read-out: Activity
Method in brief: (§1)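 Compounds went through the NCI 60 cell-line screen, whose current protocol tests first at a single dose.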

[31] = system: HOP-62; assay: Cytotoxicity against human HOP62 cells assessed as cell growth at 10 uM after 48 hrs by sulforhodamine B assay relative to control; settings: HOP-62, 48 h, read-out: Activity; method in brief: as §1
[32] = system: SK-MEL-28; assay: Cytotoxicity against human SK-MEL-28 cells assessed as cell growth at 10 uM after 48 hrs by sulforhodamine B assay relative to control; settings: SK-MEL-28, 48 h, read-out: Activity; method in brief: as §1
[33] = system: NCI/ADR-RES; assay: Cytotoxicity against human NCI/ADR-RES cells assessed as cell growth at 10 uM after 48 hrs by sulforhodamine B assay relative to control; settings: read-out: Activity; method in brief: as §1

Work on `COc1cc(/C=C/c2cc(O)c3c(c2)C[C@@H]2C(C)(C)[C@H](O)CC[C@@]2(C)O3)cc(O)c1C/C=C(\C)CCC=C(C)C` yielded a GI50 [1] of 0.12 µM, an LC50 [1] of 100 µM and a TGI ([1]; read-out: pTGI (converted)) of 4.37 µM. For the same compound, the GI50 [2] was 0.0339 µM, the LC50 [2] was 100 µM and the TGI ([2]; read-out: pTGI (converted)) was 0.245 µM. It also gave a GI50 [3] of 0.977 µM, an LC50 (50% lethal concentration) [3] of 36.3 µM and a TGI ([3]; read-out: pTGI (converted)) of 10.2 µM. It also gave a GI50 [4] of 0.479 µM, an LC50 [4] of 30.2 µM and a TGI ([4]; read-out: pTGI (converted)) of 8.13 µM. It also gave a GI50 [5] of 2.29 µM, an LC50 [5] of 50.1 µM and a TGI ([5]; read-out: pTGI (converted)) of 6.61 µM. It also gave a RatioGI50 [6] of over 30, a GI50 [7] of 1.91 µM and an LC50 [7] of 52.5 µM. It also gave a TGI ([7]; read-out: pTGI (converted)) of 11 µM, a GI50 [8] of 0.575 µM and an LC50 [8] of 7.24 µM. For the same compound, the TGI ([8]; read-out: pTGI (converted)) was 2.24 µM, the GI50 [9] was 0.851 µM and the LC50 [9] was 9.33 µM. The TGI ([9]; read-out: pTGI (converted)) was 2.95 µM, the GI50 [10] was 0.603 µM and the LC50 [10] was 6.31 µM. It also gave a TGI ([10]; read-out: pTGI (converted)) of 2.34 µM, a GI50 [11] of 1.23 µM and an LC50 (concentration killing 50% of cells) [11] of 27.5 µM. It also gave a TGI ([11]; read-out: pTGI (converted)) of 4.9 µM, a GI50 [12] of 1.35 µM and an LC50 [12] of 42.7 µM. The TGI ([12]; read-out: pTGI (converted)) was 5.13 µM, the LC50 [13] was 26.9 µM and the GI50 ([13]; read-out: GI50) was 0.022 µM. The GI50 ([13]; read-out: pGI50 (converted)) was 0.024 µM, the TGI ([13]; read-out: pTGI (converted)) was 0.195 µM and the GI50 [14] was 2.88 µM. The LC50 [14] was 42.7 µM, the TGI ([14]; read-out: pTGI (converted)) was 17.8 µM and the GI50 [15] was 0.0759 µM. The LC50 [15] was 10.7 µM, the TGI ([15]; read-out: pTGI (converted)) was 2.63 µM and the GI50 [16] was 0.525 µM. The LC50 [16] was 4.68 µM, the TGI ([16]; read-out: pTGI (converted)) was 1.91 µM and the GI50 [17] was 1.95 µM. The LC50 [17] was 30.9 µM, the TGI ([17]; read-out: pTGI (converted)) was 5.13 µM and the GI50 [18] was 1.1 µM. It also gave an LC50 [18] of 18.6 µM, a TGI ([18]; read-out: pTGI (converted)) of 3.47 µM and a GI50 [19] of 0.204 µM. For the same compound, the LC50 (50% lethal concentration) [19] was 7.41 µM, the TGI ([19]; read-out: pTGI (converted)) was 0.794 µM and the GI50 [20] was 2.09 µM. The LC50 [20] was 40.7 µM, the TGI ([20]; read-out: pTGI (converted)) was 11 µM and the GI50 [21] was 2.82 µM. The LC50 [21] was 51.3 µM, the TGI ([21]; read-out: pTGI (converted)) was 12.6 µM and the GI50 [22] was 2.57 µM. The LC50 [22] was 58.9 µM, the TGI ([22]; read-out: pTGI (converted)) was 10.2 µM and the GI50 [23] was 1.78 µM. For the same compound, the LC50 [23] was 36.3 µM, the TGI ([23]; read-out: pTGI (converted)) was 12 µM and the GI50 [24] was under 0.01 µM. For the same compound, the LC50 (50% lethal concentration) [24] was 4.37 µM, the TGI ([24]; read-out: pTGI (converted)) was 0.055 µM and the GI50 [25] was 0.178 µM. It also gave an LC50 [25] of 37.2 µM, a TGI ([25]; read-out: pTGI (converted)) of 11.5 µM and a GI50 [26] of 2 µM. It also gave an LC50 [26] of 77.6 µM, a TGI ([26]; read-out: pTGI (converted)) of 11.7 µM and a GI50 [27] of 0.309 µM. It also gave an LC50 [27] of 29.5 µM, a TGI ([27]; read-out: pTGI (converted)) of 3.47 µM and a GI50 [28] of 1.1 µM. The LC50 [28] was 9.12 µM, the TGI ([28]; read-out: pTGI (converted)) was 3.16 µM and the GI50 [29] was 0.288 µM. It also gave an LC50 [29] of 100 µM and a TGI ([29]; read-out: pTGI (converted)) of 4.07 µM.

Compound `COc1cc(/C=C/c2cc(Br)c3c(c2)C[C@@H]2C(C)(C)[C@H](O)CC[C@@]2(C)O3)cc(O)c1C/C=C(\C)CCC=C(C)C` has a growth at 10 µM [30] of 91.3%, a growth at 10 µM [31] of 113% and a growth at 10 µM [32] of 106%. The growth at 10 µM [33] was 105%.

Work on `COCc1cc(/C=C/c2cc(O)c(C/C=C(\C)CCC=C(C)C)c(OC)c2)cc2c1O[C@]1(C)CC[C@@H](O)C(C)(C)[C@H]1C2` yielded a growth at 10 µM [30] of 105%, a growth at 10 µM [31] of 127% and a growth at 10 µM [32] of 118%. For the same compound, the growth at 10 µM [33] was 100%.
